Screening results deposited in PubChem BioAssay by several laboratories.
Rows were chosen to be rich in hits. Some 2.1% of all compounds tested hit in one or more screens of this group.
HTR2A ag = agonists of mouse serotonin 5-HT2A receptor (HTR2A); AID 624169; activation, % at 7.6 µM; CHO-K1 mHTR2A beta-arrestin complementation, luminescence; percent of 30 µM serotonin response; actives 0.66% (n = 360,000); P35363;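 active = activation above a run cutoff, the mean activation of all tested compounds plus 3 SD, cut at about 14% in these data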
EBI2 antag = EBI2 (human) antagonism; P32249; EBI2 beta-arrestin recruitment, luminescence, 7a,25-OHC stimulated; inhibition, % at 5 µM; actives 0.81% (n = 360,000); AID 651636; in the data active = inhibition above about 38%;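 also: enzyme fragment complementation signal reports receptor beta-arrestin coupling in cells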
CCR6 antag = CCR6 (human) receptor antagonism; AID 493098; CHO-K1 CCR6 PathHunter beta-arrestin, luminescence, CCL20-stimulated; inhibition, % at 20 µM; actives 0.49% (n = 340,000);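 active = compounds whose inhibition of the agonist-driven luminescence signal at 20 µM reaches about 50%, limit read from the data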;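 also: cells stimulated with CCL20 at 14 nM final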
CXCR6 inh = blocks human CXCR6 beta-arrestin recruitment | O00574 | actives 0.36% (n = 360,000) | inhibition, % at 20 µM | CHO-K1 PathHunter CXCR6 beta-arrestin, luminescence; in the data active = inhibition above about 34%, passing the limit was not always enough;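 also: antagonist mode with CXCL16 agonist at 10 nM final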
Target sequence (O00574 whole entry, looked up): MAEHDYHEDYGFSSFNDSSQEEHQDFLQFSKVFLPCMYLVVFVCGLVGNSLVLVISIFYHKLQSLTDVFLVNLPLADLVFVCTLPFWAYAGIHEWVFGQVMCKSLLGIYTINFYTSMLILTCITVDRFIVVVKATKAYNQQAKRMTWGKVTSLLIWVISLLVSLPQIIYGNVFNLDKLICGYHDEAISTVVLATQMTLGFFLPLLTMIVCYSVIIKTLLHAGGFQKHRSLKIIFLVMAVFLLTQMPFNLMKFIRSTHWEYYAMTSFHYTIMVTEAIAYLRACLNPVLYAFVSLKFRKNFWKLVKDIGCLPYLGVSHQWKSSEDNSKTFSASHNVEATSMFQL
APJ ag = activates the human apelin receptor APJ | CHO-K1 APJ PathHunter beta-arrestin, luminescence; 0% DMSO wells, 100% apelin | actives 0.11% (n = 330,000) | P35414 | activation, % at 20 µM;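 active = activation more than six SD over the plate average, tested at 20 µM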
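Incubation: overnight seeding, 90 min compound at 25 °C, 1 h detection; test system: PathHunter CHO-K1 APJ (AGTRL-1) beta-arrestin reporter cells; amount: 1000 cells/well; doses: one dose, 20 µM compound, 1% DMSO; measured by: beta-gal luminescence; measure: agonist-driven arrestin binding to APJ; benchmarks: negative DMSO alone, positive Apelin-13 at 10 nM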
APJ antag = APJ receptor antagonism. CHO-K1 APJ beta-arrestin complementation, luminescence. inhibition, % at 20 µM. actives 0.32% (n = 330,000);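 active = inhibition above about 40% at 20 µM, limit read from the data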;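 also: cells challenged with 10 nM apelin-13 agonist together with compound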
EBI2 antag conf = confirmation of human EBI2 receptor antagonists | inhibition, % at 5 µM | actives 29% (n = 2,400) | AID 651997 | EBI2 beta-arrestin luminescence, 7a,25-OHC antagonism | shares compounds with EBI2 antag;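 active = inhibition of at least 50%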
EBI2 ag = counter-screen for EBI2 antagonists: EBI2 agonist activity | EBI2-expressing cells, agonist mode, luminescence, 60 min; 0% vehicle, 100% 7α,25-dihydroxycholesterol control | 2,400 tested, under 10 active | shares compounds with EBI2 antag | activation, % at 5 µM;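 active = activation of at least 50%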
bGal counter = counter-screen for EBI2 antagonists: E. coli beta-galactosidase inhibition; shares compounds with EBI2 antag; purified beta-galactosidase, luminescent Galacton Star, 15 min; inhibition, % at 5 µM; actives 1% (n = 2,400); AID 652176;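 active = replicate-average signal at least 3 plate SD below neutral wells, shown as high inhibition, flagging enzyme-inhibiting false positives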;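 also: higher means stronger loss of beta-gal luminescence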
Of the large screens only hits and unclear results are named; the others gave an inactive call (follow-up assays come after a bar, where shown).

COc1cccc(NC(=O)Cn2c3ccc(OC)cc3c3nc4n(c(=O)c32)CCS4)c1	EBI2 antag 57 | EBI2 antag conf inactive | EBI2 ag inactive | bGal counter inactive
c1ccc(-n2nnnc2SCc2cn3ccccc3n2)cc1	none
CCOc1cc(C(=S)N2CCOCC2)ccc1OC(=O)c1cccc(C)c1	none
O=C(CSc1nnc2ccccn12)NCCc1ccc(F)cc1	none
Cc1cc(NC(=O)OC(C)(C)C)c(-n2nnnc2C(C(=O)c2ccc3c(c2)OCO3)N2CCN(c3ccccn3)CC2)cc1C (centres undefined)	none (no result: CCR6 antag, CXCR6 inh, APJ ag, APJ antag)
CCOC(=O)NC(Nc1ccc(C)cn1)(C(F)(F)F)C(F)(F)F	none
COC(=O)C1=C(C)N(CC2CCCO2)C(=O)/C1=C\c1ccc(O)cc1 (centres undefined)	none
COc1ccc([C@H]2CC(=O)C=C(c3ccc4ccn(C)c4c3)C2)cc1	EBI2 antag 73 | EBI2 antag conf inactive | EBI2 ag inactive | bGal counter inactive
Cc1ccc(C)c(OCCC(=O)N2CCN(S(=O)(=O)c3cc(F)ccc3F)CC2)c1	EBI2 antag 46 | EBI2 antag conf inactive | EBI2 ag inactive | bGal counter inactive
CCC(C)(C)n1nnnc1C(c1cc2cc(C)cc(C)c2[nH]c1=O)N1CCN(C(=O)c2ccco2)CC1 (centres undefined)	none
N#Cc1c(-c2ccc(Br)cc2)cc(-c2cccnc2)nc1N	none
CCc1c(N)nc(N)nc1Nc1ccccc1Cl	none (no result: APJ ag, APJ antag)
COc1ccc(OCC(=O)N/N=C/c2ccncc2)cc1	none
O=C(c1ccc(S(=O)(=O)N2CCOCC2)cc1)N1CCCc2ccccc21	none
O=C(COC(=O)c1cc(S(=O)(=O)N2CCCCC2)ccc1N1CCOCC1)c1ccccc1Cl	EBI2 antag 48 (no result: CCR6 antag, APJ ag, APJ antag) | EBI2 antag conf 65 | EBI2 ag inactive | bGal counter inactive
Cc1cc(C)c2nc(N(CCCN(C)C)C(=O)c3ccc4c(c3)OCCO4)sc2c1	none
COc1ccc(NC(=O)c2sc(SCc3ccccc3)nc2N)cc1	EBI2 antag 88 | EBI2 antag conf 69 | EBI2 ag inactive | bGal counter inactive
O=C(c1ccc2ccccc2c1)N1CCN(c2ccc(O)cc2)CC1	EBI2 antag 57 | EBI2 antag conf inactive | EBI2 ag inactive | bGal counter inactive
Cc1ccccc1N1CCN(C(=S)c2ccccc2)CC1	none
C(=C\c1ccccc1)/CN1CCN(C(c2ccccc2)c2nnnn2-c2ccc3c(c2)OCCO3)CC1 (centres undefined)	EBI2 antag 51 (no result: CCR6 antag, APJ ag, APJ antag) | EBI2 antag conf inactive | EBI2 ag inactive | bGal counter inactive
CC(C)NCC(O)c1ccc(O)c(O)c1 (centres undefined)	none
COc1ccc(/C=C/C(=O)c2ccc([N+](=O)[O-])o2)cc1OC	none (no result: HTR2A ag, EBI2 antag, CXCR6 inh)
CSc1ccc(CNC(=O)C2CCC(=O)N(CCc3ccc(Cl)cc3)C2)cc1 (centres undefined)	EBI2 antag 50 (no result: CCR6 antag, APJ ag, APJ antag) | EBI2 antag conf inactive | EBI2 ag inactive | bGal counter inactive
COc1ccc(S(=O)(=O)N2CCN(CCOc3ccc(Br)cc3)CC2)cc1OC	EBI2 antag 58 | EBI2 antag conf inactive | EBI2 ag inactive | bGal counter inactive
